# Test results from ChEMBL document CHEMBL1123658, “1-(2-pyridinyl)piperazine derivatives with antianaphylactic, antibronchospastic, and mast cell stabilizing activities” (J Med Chem, 1987).
# How the values were obtained:
# [1] = In vivo toxic effect was determined in mouse after intraperitoneal administration with 10% aqueous acacia gum; value ranges from 3.43-5.07; format: toxicity, organism-based; conditions: ip
# In short: (§1)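 Female albino mice (20-30 g), 10 animals per dose, dosed intraperitoneally with compound in solution or suspension; compounds tested as salts unless noted. Mortality was recorded over 7 days.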
# Rattus norvegicus [2] = assay: Rat PCA Test(50% inhibition of spot areas)in the female albino rats after (ip) administration in 10% aqueous acacia gum; value ranges from 206-307; format: functional; conditions: read-out: ID50 (the source's name)
# In short: (§2)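 Female albino rats (200–250 g) received intradermal ventral injections of rat anti-egg-albumin antiserum; donors were raised with egg albumin im plus H. pertussis ip, and serum was taken at 12 days. 24 h later, compound was given ip in 10% acacia gum (10 mL/kg), 10 rats/group. Challenge 30 min later was iv 0.3% egg albumin plus 1% Evans blue. Blued areas were measured 30 min after challenge.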
# Cavia porcellus [3] = assay: Antibronchospatic activity determined by histamine stimulated bronchospasm inhibition in guinea pigs after(i.v.) administration; format: functional, Bronchiole
# In short: (§3)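 Guinea pigs, Konzett–Rössler preparation. Bronchospasm was induced with histamine. Compound was given iv (1 mL/kg) 1 min before the agonist, dissolved in saline or saline with slight excess HCl or CH3SO3H (pH 3.5–4). Three doses were tested in duplicate, chosen to give 20–90% inhibition. ID75 was read graphically from log dose–response curves.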
# [4] = In vivo toxic effect was determined in mouse after intraperitoneal administration with 10% aqueous acacia gum; value ranges from 0.57-1.04; format: toxicity, organism-based; conditions: ip; in short: as §1
# Rattus norvegicus [5] = assay: Rat PCA Test(50% inhibition of spot areas)in the female albino rats after oral administration in 10% aqueous acacia gum; format: functional; conditions: read-out: ID50 (the source's name)
# In short: (§4)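 Female rats (200-250 g) were passively sensitized by ventral intradermal anti-egg-albumin antiserum. This was raised in rats by intramuscular 1% egg albumin plus ip H. pertussis vaccine, with serum taken at 12 days. After 24 h, groups of 10 were dosed orally with compound or vehicle (10 mL/kg). At 60 min, iv challenge used 0.3% egg albumin with 1% Evans blue. Blued areas were measured after 30 min.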
# [6] = In vivo toxic effect was determined in mouse after oral administration with 10% aqueous acacia gum; value ranges from 0.99-1.61; format: toxicity, organism-based
# In short: (§5)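 Female albino mice, 20-30 g. Compound given orally as solution or suspension in 10% aqueous acacia gum, 10 animals per dose. Deaths recorded over 7 days.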
# Rattus norvegicus [7] = assay: Inhibition of mast cell degranulation was assessed in female albino rats at a dose of 47 umol/kg iv; format: functional
# Rattus norvegicus [8] = assay: Rat PCA Test(50% inhibition of spot areas)in the female albino rats after (ip) administration in 10% aqueous acacia gum; value ranges from 43-53; format: functional; conditions: read-out: ID50 (the source's name); in short: as §2
# [9] = In vivo toxic effect was determined in mouse after oral administration with 10% aqueous acacia gum; value ranges from 0.69-1.33; format: toxicity, organism-based; in short: as §5
# Rattus norvegicus [10] = assay: Inhibition of mast cell degranulation was assessed in female albino rats at a dose of 48 umol/kg iv; format: functional
# [11] = In vivo toxic effect was determined in mouse after intraperitoneal administration with 10% aqueous acacia gum; value ranges from 0.55-1.17; format: toxicity, organism-based; conditions: ip; in short: as §1
# Rattus norvegicus [12] = assay: Rat PCA Test(50% inhibition of spot areas)in the female albino rats after (ip) administration in 10% aqueous acacia gum; value ranges from […]; format: functional; conditions: read-out: ID50 (the source's name); in short: as §2
# [13] = In vivo toxic effect was determined in mouse after intraperitoneal administration with 10% aqueous acacia gum; value ranges from 2.17-4.89; format: toxicity, organism-based; conditions: ip; in short: as §1
# Rattus norvegicus [14] = assay: Inhibition of mast cell degranulation was assessed in female albino rats at a dose of 28 umol/kg iv; format: functional
# [15] = In vivo toxic effect was determined in mouse after oral administration with 10% aqueous acacia gum; value ranges from 5.08-7.62; format: toxicity, organism-based; in short: as §5
# Rattus norvegicus [16] = assay: Rat PCA Test(50% inhibition of spot areas)in the female albino rats after oral administration in 10% aqueous acacia gum; value ranges from 80-130; format: functional; conditions: read-out: ID50 (the source's name); in short: as §4
# [17] = In vivo toxic effect was determined in mouse after intraperitoneal administration with 10% aqueous acacia gum; value ranges from 4.25-7.74; format: toxicity, organism-based; conditions: ip; in short: as §1
# Rattus norvegicus [18] = assay: Rat PCA Test(50% inhibition of spot areas)in the female albino rats after (ip) administration in 10% aqueous acacia gum; format: functional; conditions: read-out: ID50 (the source's name); in short: as §2
# Rattus norvegicus [19] = assay: Rat PCA Test(50% inhibition of spot areas)in the female albino rats after (ip) administration in 10% aqueous acacia gum; value ranges from 141-206; format: functional; conditions: read-out: ID50 (the source's name); in short: as §2
# [20] = In vivo toxicity in mouse after oral administration with 10% aqueous acacia gum; format: organism-based; in short: as §5
# Rattus norvegicus [21] = assay: Rat PCA Test(50% inhibition of spot areas)in the female albino rats after oral administration in 10% aqueous acacia gum; value ranges from 30-108; format: functional; conditions: read-out: ID50 (the source's name); in short: as §4
# Mus musculus = assay: In vivo toxic effect was determined in mouse after intraperitoneal administration with 10% aqueous acacia gum; NA means poorly absorbed; format: toxicity, organism-based; conditions: ip; in short: as §1
# Rattus norvegicus [22] = assay: Rat PCA Test(50% inhibition of spot areas)in the female albino rats after (ip) administration in 10% aqueous acacia gum; value ranges from 115-142; format: functional; conditions: read-out: ID50 (the source's name); in short: as §2
# Rattus norvegicus [23] = assay: Inhibition of mast cell degranulation was assessed in female albino rats at a dose of 35 umol/kg iv; format: functional
# Rattus norvegicus [24] = assay: Rat PCA Test(50% inhibition of spot areas)in the female albino rats after oral administration in 10% aqueous acacia gum;Value ranges from (2-34); format: functional; conditions: read-out: ID50 (the source's name); in short: as §4
# Rattus norvegicus [25] = assay: Rat PCA Test(50% inhibition of spot areas)in the female albino rats after oral administration in 10% aqueous acacia gum; Value ranges from (60-123); format: functional; conditions: read-out: ID50 (the source's name); in short: as §4
# Rattus norvegicus [26] = assay: Inhibition of mast cell degranulation was assessed in female albino rats at a dose of 45 umol/kg iv administration; format: functional
# [27] = In vivo toxic effect was determined in mouse after intraperitoneal administration with 10% aqueous acacia gum; value ranges from 0.67-1.21; format: toxicity, organism-based; conditions: ip; in short: as §1
# Rattus norvegicus [28] = assay: Rat PCA Test(50% inhibition of spot areas)in the female albino rats after (ip) administration in 10% aqueous acacia gum; value ranges from 41.2-87.3; format: functional; conditions: read-out: ID50 (the source's name); in short: as §2
# Cavia porcellus [29] = assay: Antibronchospatic activity was determined by inhibition of histamine stimulated bronchospasm in guinea pigs after (i.v.) administration; format: functional, Bronchiole; in short: as §3
# Rattus norvegicus [30] = assay: Inhibition of mast cell degranulation was assessed in female albino rats at a dose of 43 umol/kg iv; format: functional
# Rattus norvegicus [31] = assay: Inhibition of mast cell degranulation was assessed in female albino rats at a dose of 23 umol/kg iv; format: functional
# Rattus norvegicus [32] = assay: Rat PCA Test(50% inhibition of spot areas)in the female albino rats after oral administration in 10% aqueous acacia gum; value ranges from 8-11; format: functional; conditions: read-out: ID50 (the source's name); in short: as §4
smiles,measurement,setting,value
COC(=O)CCN1CCN(c2ccccn2)CC1.Cl,LD50,[1],4020 µmol/kg
same,ED50,Rattus norvegicus [2],252 µmol/kg
same,ID75,Cavia porcellus [3],3.5 µM/kg
COc1ccc(NC(=O)CCN2CCN(c3ccccn3)CC2)cc1.Cl.Cl,LD50,[4],710 µmol/kg
same,ED50,Rattus norvegicus [5],> 95 µmol/kg
same,LD50,[6],1160 µmol/kg
same,inhibition in vivo at 47 µmol/kg,Rattus norvegicus [7],19%
same,ED50,Rattus norvegicus [8],48 µmol/kg
same,ID75,Cavia porcellus [3],0.24 µM/kg
Cl.Cl.O=C(CCN1CCN(c2ccccn2)CC1)Nc1ccc(Cl)cc1,LD50,[9],960 µmol/kg
same,inhibition in vivo at 48 µmol/kg,Rattus norvegicus [10],0%
same,ED50,Rattus norvegicus [5],> 96 µmol/kg
same,LD50,[11],620 µmol/kg
same,ED50,Rattus norvegicus [12],43 µmol/kg
CC(O)c1ccc(NC(=O)CCN2CCN(c3ccccn3)CC2)cc1 (stereo unspecified),LD50,[13],3250 µmol/kg
same,inhibition in vivo at 28 µmol/kg,Rattus norvegicus [14],22%
same,LD50,[15],5970 µmol/kg
same,ED50,Rattus norvegicus [16],103 µmol/kg
same,ID75,Cavia porcellus [3],0.48 µM/kg
O=C(O)CCN1CCN(c2ccccn2)CC1,LD50,[17],5540 µmol/kg
same,ED50,Rattus norvegicus [18],> 1280 µmol/kg
same,ID75,Cavia porcellus [3],5.23 µM/kg
CSc1ccc(NC(=O)CCN2CCN(c3ccccn3)CC2)cc1,ED50,Rattus norvegicus [19],171 µmol/kg
same,LD50,[20],> 8400 µmol/kg
same,inhibition in vivo at 28 µmol/kg,Rattus norvegicus [14],50%
same,ED50,Rattus norvegicus [21],57 µmol/kg
same,LD50,Mus musculus,Not Active
same,ID75,Cavia porcellus [3],0.17 µM/kg
CCOC(=O)C(=O)Nc1ccc(NC(=O)CCN2CCN(c3ccccn3)CC2)cc1,LD50,[20],> 7050 µmol/kg
same,ED50,Rattus norvegicus [22],127 µmol/kg
same,inhibition in vivo at 35 µmol/kg,Rattus norvegicus [23],7%
same,ID75,Cavia porcellus [3],0.23 µM/kg
Cc1cccc(C)c1NC(=O)CCN1CCN(c2ccccn2)CC1,ED50,Rattus norvegicus [24],8 µmol/kg
same,ED50,Rattus norvegicus [25],86 µmol/kg
same,inhibition in vivo at 45 µmol/kg,Rattus norvegicus [26],27%
same,LD50,[27],810 µmol/kg
O=C([O-])c1cc(=O)c2c(OCC(O)COc3cccc4oc(C(=O)[O-])cc(=O)c34)cccc2o1.[Na+].[Na+] [CROMOLYN SODIUM],ED50,Rattus norvegicus [28],60 µmol/kg
same,LD50,[20],> 6410 µmol/kg
same,ID75,Cavia porcellus [29],>21 µM/kg
same,LD50,Mus musculus,Not Active
same,ED50,Rattus norvegicus [5],> 640 µmol/kg
same,inhibition in vivo at 43 µmol/kg,Rattus norvegicus [30],83%
O=c1[nH]c2ccccc2n1CCCN1CCN(C(c2ccccc2)c2ccccc2)CC1 [OXATOMIDE],LD50,[20],> 7300 µmol/kg
same,inhibition in vivo at 23 µmol/kg,Rattus norvegicus [31],40%
same,ED50,Rattus norvegicus [32],9 µmol/kg
same,ID75,Cavia porcellus [3],0.08 µM/kg
